Results reported in ChEMBL document CHEMBL3769360, “Phthalimido-thiazoles as building blocks and their effects on the growth and morphology of Trypanosoma cruzi” (Eur J Med Chem, 2016).
One block for each compound: values may come before it. Active and inactive are the calls of the source. No cut-off for these calls is given here.

How the values were obtained:
[1] = Cytotoxicity against BALB/c mouse splenocytes assessed as highest non-toxic concentration causing >90 % incorporation of [3H]-thymidine after 24 hrs by beta counting method; assay type: cell-based, Splenocyte; details: read-out: MNTD90
Outline: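 BALB/c mouse splenocytes at 5 × 10^6 cells/well in RPMI-1640 with 10% inactivated FBS. Compounds were dissolved in DMSO (10 mg/mL stock) and serially diluted to 1.0, 5.0, 10, 25, 50 and 100 (final), in triplicate. Controls were saponin and medium with DMSO. 3H-thymidine was added, then 24 h at 37 °C, 5% CO2, and beta counting. Untreated = 100%; >90% incorporation counted as nontoxic.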

Trypanosoma cruzi [2] = assay: Trypanocidal activity against epimastigote form of Trypanosoma cruzi Dm28c after 11 days by neubauer chamber method; assay type: functional; details: 264 h
Trypanosoma cruzi [3] = assay: Trypanocidal activity against trypamostigote form of Trypanosoma cruzi Y infected in African green monkey Vero cells after 24 hrs by neubauer chamber method; assay type: functional, organism-based
Outline: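 Y strain trypomastigotes harvested from Vero cell supernatants, 4 × 10^5 cells/well, compounds in triplicate, benznidazole as positive control. Incubated 24 h at 37 °C, 5% CO2. Motile parasites counted in a Neubauer chamber; untreated wells = 100%. IC50 by nonlinear regression over at least seven concentrations.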

[4] = Lipophilicity, log P of compound; assay type: physicochemical; details: octanol/water
[5] = Selectivity index, ratio of MNTD90 for cytotoxicity against BALB/c mouse splenocytes to IC50 for trypamostigote form of Trypanosoma cruzi Y infected in African green monkey Vero cells; assay type: toxicity, cell-based; details: read-out: Selectivity Index
Trypanosoma cruzi [6] = assay: Induction of ultrastructural changes in trypamostigote form of Trypanosoma cruzi Y assessed as blebs in flagellum at IC50 after 24 hrs by scanning electron microscopic analysis; assay type: functional, organism-based
Outline: (§1)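 Trypomastigotes cultured 24 h in RPMI 1640 (pH 7.5, 20 mM HEPES, 10% FBS, penicillin/streptomycin) with compound at two concentrations (1× and 2×). Washed in PBS and fixed in glutaraldehyde/formaldehyde in 0.1 M cacodylate pH 6.8, then OsO4 postfixed. Dehydrated in graded ethanol, CO2 critical-point dried, gold-coated and examined by SEM against untreated controls.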

Trypanosoma cruzi [7] = assay: Induction of ultrastructural changes in trypamostigote form of Trypanosoma cruzi Y assessed as shortening of flagellum at 2 times IC50 after 24 hrs by scanning electron microscopic analysis; assay type: functional, organism-based; outline: as §1
Trypanosoma cruzi [8] = assay: Antitrypanosomal activity against trypamostigote form of Trypanosoma cruzi Y assessed as decrease in number of parasites after 24 hrs by scanning electron microscopic analysis; assay type: functional, organism-based; outline: as §1
Trypanosoma cruzi [9] = assay: Induction of ultrastructural changes in trypamostigote form of Trypanosoma cruzi Y assessed as alterations in reservosome at IC50 after 24 hrs by uranyl acetate/lead citrate staining based transmission electron microscopic analysis; assay type: functional, organism-based
Outline: (§2)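 Trypomastigotes exposed for 24 h in RPMI 1640 (pH 7.5, 20 mM HEPES, 10% FBS, antibiotics) with compound at 1× or 2× the set concentration. Fixed in 2.5% glutaraldehyde, 4% formaldehyde, 0.1 M cacodylate pH 6.8, postfixed in 2% OsO4. Acetone-dehydrated, epon-embedded, sections stained with uranyl acetate/lead citrate and examined by TEM against untreated parasites.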

Trypanosoma cruzi [10] = assay: Induction of ultrastructural changes in trypamostigote form of Trypanosoma cruzi Y assessed as intense cytoplasmic vacuolization at IC50 after 24 hrs by uranyl acetate/lead citrate staining based transmission electron microscopic analysis; assay type: functional, organism-based; outline: as §2
Trypanosoma cruzi [11] = assay: Induction of ultrastructural changes in trypamostigote form of Trypanosoma cruzi Y assessed as abnormal chromatin condensation at IC50 after 24 hrs by uranyl acetate/lead citrate staining based transmission electron microscopic analysis; assay type: functional, organism-based; outline: as §2
Trypanosoma cruzi [12] = assay: Induction of ultrastructural changes in trypamostigote form of Trypanosoma cruzi Y assessed as swelling of mitochondria at IC50 after 24 hrs by uranyl acetate/lead citrate staining based transmission electron microscopic analysis; assay type: functional, organism-based; outline: as §2
Trypanosoma cruzi [13] = assay: Induction of ultrastructural changes in trypamostigote form of Trypanosoma cruzi Y assessed as loss of cytoplasmic material at IC50 after 24 hrs by uranyl acetate/lead citrate staining based transmission electron microscopic analysis; assay type: functional, organism-based; outline: as §2
Trypanosoma cruzi [14] = assay: Induction of ultrastructural changes in trypamostigote form of Trypanosoma cruzi Y assessed as alterations in reservosome at 2 times IC50 after 24 hrs by uranyl acetate/lead citrate staining based transmission electron microscopic analysis; assay type: functional, organism-based; outline: as §2
Trypanosoma cruzi [15] = assay: Induction of ultrastructural changes in trypamostigote form of Trypanosoma cruzi Y assessed as intense cytoplasmic vacuolization at 2 times IC50 after 24 hrs by uranyl acetate/lead citrate staining based transmission electron microscopic analysis; assay type: functional, organism-based; outline: as §2
Trypanosoma cruzi [16] = assay: Induction of ultrastructural changes in trypamostigote form of Trypanosoma cruzi Y assessed as abnormal chromatin condensation at 2 times IC50 after 24 hrs by uranyl acetate/lead citrate staining based transmission electron microscopic analysis; assay type: functional, organism-based; outline: as §2
Trypanosoma cruzi [17] = assay: Induction of apoptosis in trypamostigote form of Trypanosoma cruzi Y assessed as necrotic cells after 24 hrs by Annexin V-FITC/propidium iodide staining based flow cytometry; assay type: functional, organism-based
Outline: (§3)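 Trypomastigotes (1 × 10^7) incubated 24 h at 37 °C with or without compound. Then labelled with annexin V-FITC and propidium iodide using a kit per the manufacturer's instructions and analysed by flow cytometry. Two independent experiments, each concentration in duplicate; comparison against untreated cells.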

Trypanosoma cruzi [18] = assay: Induction of ultrastructural changes in trypamostigote form of Trypanosoma cruzi Y assessed as dilated endoplasmic reticulum at 2 times IC50 after 24 hrs by uranyl acetate/lead citrate staining based transmission electron microscopic analysis; assay type: functional, organism-based; outline: as §2
Trypanosoma cruzi [19] = assay: Induction of ultrastructural changes in trypamostigote form of Trypanosoma cruzi Y assessed as swelling of kinetoplast at 2 times IC50 after 24 hrs by uranyl acetate/lead citrate staining based transmission electron microscopic analysis; assay type: functional, organism-based; outline: as §2
Trypanosoma cruzi [20] = assay: Induction of apoptosis in trypamostigote form of Trypanosoma cruzi Y assessed as late apoptotic cells after 24 hrs by Annexin V-FITC/propidium iodide staining based flow cytometry; assay type: functional, organism-based; outline: as §3
Trypanosoma cruzi [21] = assay: Induction of apoptosis in trypamostigote form of Trypanosoma cruzi Y assessed as early apoptotic cells after 24 hrs by Annexin V-FITC/propidium iodide staining based flow cytometry; assay type: functional, organism-based; outline: as §3
Trypanosoma cruzi [22] = assay: Induction of apoptosis in trypamostigote form of Trypanosoma cruzi Y assessed as necrotic cells at 25 uM after 24 hrs by Annexin V-FITC/propidium iodide staining based flow cytometry relative to untreated control; assay type: functional; outline: as §3
Trypanosoma cruzi [23] = assay: Induction of apoptosis in trypamostigote form of Trypanosoma cruzi Y assessed as late apoptotic cells at 25 uM after 24 hrs by Annexin V-FITC/propidium iodide staining based flow cytometry relative to untreated control; assay type: functional; outline: as §3
Trypanosoma cruzi [24] = assay: Induction of apoptosis in trypamostigote form of Trypanosoma cruzi Y assessed as necrotic cells at 5 uM after 24 hrs by Annexin V-FITC/propidium iodide staining based flow cytometry; assay type: functional, organism-based; outline: as §3
Trypanosoma cruzi [25] = assay: Induction of apoptosis in trypamostigote form of Trypanosoma cruzi Y assessed as late apoptotic cells at 5 uM after 24 hrs by Annexin V-FITC/propidium iodide staining based flow cytometry; assay type: functional, organism-based; outline: as §3
Trypanosoma cruzi [26] = assay: Induction of apoptosis in trypamostigote form of Trypanosoma cruzi Y assessed as early apoptotic cells at 5 and 25 uM after 24 hrs by Annexin V-FITC/propidium iodide staining based flow cytometry; assay type: functional, organism-based; outline: as §3

Structure (SMILES): O=C1c2ccccc2C(=O)N1Nc1nc(-c2ccc(Cl)cc2Cl)cs1
- MNTC at 24 h [1]: 12.8 µM
- IC50 (Trypanosoma cruzi [2]): 10.1 µM
- IC50 (Trypanosoma cruzi [3]): 22.7 µM

Structure (SMILES): Cc1ccc(-c2cs/c(=N\N=C\CN3C(=O)c4ccccc4C3=O)n2-c2ccccc2)cc1
- MNTC at 24 h [1]: 221 µM
- IC50 (Trypanosoma cruzi [2]): 57.8 µM
- IC50 (Trypanosoma cruzi [3]): 33.3 µM

Structure (SMILES): O=C1c2ccccc2C(=O)N1C/C=N/N=c1\scc(-c2ccc(Br)cc2)n1-c1ccccc1
- MNTC at 24 h [1]: 96.6 µM
- IC50 (Trypanosoma cruzi [3]): 9.7 µM

- logP [4]: 5.66
Structure (SMILES): O=C1c2ccccc2C(=O)N1Nc1nc(-c2ccc(-c3ccccc3)cc2)cs1
- MNTC at 24 h [1]: 252 µM
- IC50 (Trypanosoma cruzi [2]): 4 µM
- IC50 (Trypanosoma cruzi [3]): 27.5 µM

- logP [4]: 3.98
Structure (SMILES): O=C1c2ccccc2C(=O)N1Nc1nc(-c2ccccc2)cs1
- MNTC at 24 h [1]: 3.1 µM
- IC50 (Trypanosoma cruzi [2]): 70.2 µM
- IC50 (Trypanosoma cruzi [3]): 108 µM

Structure (SMILES): O=C1c2ccccc2C(=O)N1Nc1nc(CCl)cs1
- MNTC at 24 h [1]: 17 µM
- IC50 (Trypanosoma cruzi [2]): 226 µM
- IC50 (Trypanosoma cruzi [3]): 54.4 µM
- selectivity ratio [5]: 0.3

Structure (SMILES): O=C1c2ccccc2C(=O)N1Nc1nc(-c2ccc([N+](=O)[O-])cc2)cs1
- MNTC at 24 h [1]: 2.7 µM
- IC50 (Trypanosoma cruzi [2]): 13.3 µM
- IC50 (Trypanosoma cruzi [3]): 84.9 µM

Structure (SMILES): O=C1c2ccccc2C(=O)N1C/C=N/N=c1\scc(-c2ccccc2)n1-c1ccccc1
- MNTC at 24 h [1]: 228 µM
- IC50 (Trypanosoma cruzi [3]): 8.8 µM

Structure (SMILES): O=C1c2ccccc2C(=O)N1Nc1nc(-c2cccc([N+](=O)[O-])c2)cs1
- MNTC at 24 h [1]: 2.7 µM
- IC50 (Trypanosoma cruzi [2]): 43.2 µM
- IC50 (Trypanosoma cruzi [3]): 91.1 µM

Structure (SMILES): O=C1c2ccccc2C(=O)N1Nc1nc(-c2ccc(Cl)c(Cl)c2)cs1
- MNTC at 24 h [1]: 2.6 µM
- IC50 (Trypanosoma cruzi [2]): 69.3 µM
- IC50 (Trypanosoma cruzi [3]): 88.8 µM

Structure (SMILES): NC(=S)NN1C(=O)c2ccccc2C1=O
- MNTC at 24 h [1]: 4.5 µM
- IC50 (Trypanosoma cruzi [2]): 56.8 µM
- IC50 (Trypanosoma cruzi [3]): 52 µM

- logP [4]: 4.98
Structure (SMILES): O=C1c2ccccc2C(=O)N1Nc1nc(-c2ccc3ccccc3c2)cs1
- MNTC at 24 h [1]: 269 µM
- IC50 (Trypanosoma cruzi [2]): 8 µM
- IC50 (Trypanosoma cruzi [3]): 4.7 µM

Structure (SMILES): O=C1c2ccccc2C(=O)N1C/C=N/N=c1\scc(-c2cccc([N+](=O)[O-])c2)n1-c1ccccc1
- MNTC at 24 h [1]: 103 µM
- IC50 (Trypanosoma cruzi [2]): 6 µM
- IC50 (Trypanosoma cruzi [3]): 0.9 µM
- selectivity ratio [5]: 115
- Activity (Trypanosoma cruzi [6]): Active
- Activity (Trypanosoma cruzi [7]): Active
- Activity (Trypanosoma cruzi [8]): Dose-dependent effect
- Activity (Trypanosoma cruzi [9]): Active
- Activity (Trypanosoma cruzi [10]): Active
- Activity (Trypanosoma cruzi [11]): Active
- Activity (Trypanosoma cruzi [12]): Active
- Activity (Trypanosoma cruzi [13]): Active
- Activity (Trypanosoma cruzi [14]): Active
- Activity (Trypanosoma cruzi [15]): Active
- Activity (Trypanosoma cruzi [16]): Active
- Activity (Trypanosoma cruzi [17]): Dose-dependent effect
- Activity (Trypanosoma cruzi [18]): Active
- Activity (Trypanosoma cruzi [19]): Active
- Activity (Trypanosoma cruzi [20]): Dose-dependent effect
- Activity (Trypanosoma cruzi [21]): inactive
- Activity (Trypanosoma cruzi [22]): 11%
- Activity (Trypanosoma cruzi [23]): 11%
- Activity (Trypanosoma cruzi [24]): inactive
- Activity (Trypanosoma cruzi [25]): inactive
- Activity (Trypanosoma cruzi [26]): inactive

Structure (SMILES): O=C1c2ccccc2C(=O)N1C/C=N/N=c1\scc(-c2ccc([N+](=O)[O-])cc2)n1-c1ccccc1
- MNTC at 24 h [1]: 207 µM
- IC50 (Trypanosoma cruzi [2]): 12.2 µM
- IC50 (Trypanosoma cruzi [3]): 3.2 µM
- selectivity ratio [5]: 64.6
